The text below walks through data of PMC3014451 (Bioorganic & medicinal chemistry, 2010).

Data set [1] has as its system ALS. To be noted: ALS patients; ref v; cited from earlier work.
The nature of data set [2]: Microsomal stability. To be noted: human, liver microsomes, pH 7.4, CL’int, 37 °C, with NADPH. The data set is classed as in vitro ADME. In outline: (§1)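 Test compound at 5 μM, in duplicate, with liver microsomes (0.275 mg/mL protein) in 100 mM potassium phosphate, 3 mM MgCl2, 2 mM NADPH, pH 7.4, at 37 °C; a parallel control omits NADPH. Aliquots at 15 sec to 60 min quenched in acidified acetonitrile. Parent quantified by LC-MS/MS against haloperidol internal standard. k from 1/Y-weighted exponential fit; T1/2 = ln2/k.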

Data set [3] can be described thus: Mouse plasma stability. It counts as in vitro ADME. In outline:
(§2)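 Samples were taken at 15 s, 10, 20, 40 and 60 min and precipitated with acetonitrile containing haloperidol as internal standard, then analysed by LC-MS/MS for analyte/internal standard peak-area ratio. The plasma ratio was divided by the PBS ratio at the same time point.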

Data set [4] in a line: PBS stability. It counts as physicochemical. Particulars: 5 μM, 37 °C. In short, it runs like this: as §2
Data set [5] is described as follows: Aqueous solubility screen in PBS. The data set is classed as physicochemical. To be noted: PBS with 1% DMSO.
A short description of data set [6]: Microsomal stability. The data set is classed as in vitro ADME. To be noted: mouse, liver microsomes. In short, it runs like this: as §1
Background: Microsomes from liver hold many membrane-bound enzymes, among them those of drug oxidation.

The test system of data set [7] is mutant G93A SOD1 aggregation in PC12 cells. Put plainly: Mutant SOD1-induced cytotoxicity protection assay. It counts as cell-based. To be noted: maximum cell viability in cytotoxicity protection assay.

Values after ≈ are worked out from the molar mass of the structure shown.

Consider `Nc1nc2ccc(OC(F)(F)F)cc2s1` [Riluzole], for which the “prolongation of patient life” value in data set [1] is on record as “two to three”.
The CLint scaled is a measure of how fast metabolising enzymes remove a compound, apart from limits set by blood flow. In general, solubility refers to how much of the substance goes into solution per volume. Lower therefore signals a poorly soluble substance. With `Cc1cc(SCc2cc(=O)[nH][nH]2)c(Cl)cc1Cl` [compound 1, 5-((2,4-Dichloro-5-methylphenylthio)methyl)-1H-pyrazol-3(2H)-one], the CLint scaled at 5 μM in data set [2] was determined as 58.5 mL/min/kg; in data set [6] (pH 7.4, CL’int No NADPH, without NADPH) it was 61.2 mL/min/kg; in data set [6] (pH 7.4, CL’int, 5 μM, 37 °C, with NADPH) it was 292 mL/min/kg. Besides, in data set [3], the “Recovery Plasma vs. PBS” value stood at 91%. For the same molecule, the “PBS Amount Remaining at 60 min” value in data set [4] is listed as 100%. In data set [5], this molecule had a solubility at 1 h of 16.4 µg/mL (≈ 56.7 µM).
`C[C@@H]1C[C@H]2O[C@@H]2/C=C\C=C\C(=O)Cc2c(Cl)c(O)cc(O)c2C(=O)O1` [radicicol]: the “efficacy (cell viability)” value in data set [7] was found to be 85%.
